ChEMBL document CHEMBL3351780, “Novel hybrids of metronidazole and quinolones: synthesis, bioactive evaluation, cytotoxicity, preliminary antimicrobial mechanism and effect of metal ions on their transportation by human serum albumin” (Eur J Med Chem, 2014)
≈ marks a conversion by molar mass, not a printed value.

Tests used:
Format in all cases: functional
Micrococcus luteus = assay: Antibacterial activity against Micrococcus luteus by two-fold serial dilution method
Method in brief: (§1)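 Standard two-fold serial dilution in 96-well microtest plates following NCCLS. Top dilutions printed as 32, 16, 8, 4, 2, 1, 0.5 ug/mL. Wells inoculated and held at 37 °C for 24 h. Growth judged visually and by spectrophotometer, in triplicate. MIC is the lowest concentration giving complete growth inhibition.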

Staphylococcus aureus [1] = assay: Antibacterial activity against methicillin-resistant Staphylococcus aureus N315 by two-fold serial dilution method
Method in brief: (§2)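 MIC read as the lowest concentration giving complete growth inhibition. Two-fold serial dilutions were made in 96-well plates following NCCLS, giving a series down to 0.5 µg/mL (…32, 16, 8, 4, 2, 1, 0.5). Plates were inoculated and incubated at 37 °C for 24 h. A DMSO-with-inoculum control without drug was included. Growth was monitored visually and spectrophotometrically, in triplicate.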

Staphylococcus aureus [2] = assay: Antibacterial activity against Staphylococcus aureus ATCC 25923 by two-fold serial dilution method; method in brief: as §1
Bacillus spizizenii = assay: Antibacterial activity against Bacillus subtilis ATCC 6633 by two-fold serial dilution method; method in brief: as §1
Pseudomonas aeruginosa = assay: Antibacterial activity against Pseudomonas aeruginosa by two-fold serial dilution method; method in brief: as §1
Escherichia coli = assay: Antibacterial activity against Escherichia coli DH52 by two-fold serial dilution method; method in brief: as §1
Shigella dysenteriae = assay: Antibacterial activity against Shigella dysenteriae by two-fold serial dilution method; method in brief: as §2
[3] = Antibacterial activity against Eberthella typhosa by two-fold serial dilution method; method in brief: as §2
Cyberlindnera jadinii = assay: Antifungal activity against Candida utilis after 24 hrs by microbroth dilution method; settings: Williopsis jadinii
Method in brief: (§3)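 Spore suspension prepared in sterile distilled water from one-day-old cultures on Sabouraud agar, final 1-5 x 10^3 spores/mL. Compounds were serially diluted in RPMI 1640 to give eleven dilutions. Incubation at 35 °C for 24 h. Growth read visually and spectrophotometrically, in triplicate. MIC is the lowest concentration with complete inhibition.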

Saccharomyces cerevisiae = assay: Antifungal activity against Saccharomyces cerevisiae after 24 hrs by microbroth dilution method; method in brief: as §3
Candida albicans = assay: Antifungal activity against Candida albicans ATCC 76615 after 24 hrs by microbroth dilution method; settings: ATCC 76615, 24 h; method in brief: as §3
Pichia norvegensis = assay: Antifungal activity against Candida mycoderma after 24 hrs by microbroth dilution method
Streptococcus pneumoniae = assay: Antibacterial activity against Streptococcus pneumoniae by two-fold serial dilution method; method in brief: as §1

| Compound | MIC (Micrococcus luteus) [µg/mL] | MIC (Staphylococcus aureus [1]) [µg/mL] | MIC (Staphylococcus aureus [2]) [µg/mL] | MIC (Bacillus spizizenii) [µg/mL] | MIC (Pseudomonas aeruginosa) [µg/mL] | MIC (Escherichia coli) [µg/mL] | MIC (Shigella dysenteriae) [µg/mL] | MIC [3] [µg/mL] | MIC (Cyberlindnera jadinii) [µg/mL] | MIC (Saccharomyces cerevisiae) [µg/mL] | MIC (Candida albicans) [µg/mL] | MIC (Pichia norvegensis) [µg/mL] | MIC (Streptococcus pneumoniae) [µg/mL] |
| --- | --- | --- | --- | --- | --- | --- | --- | --- | --- | --- | --- | --- | --- |
| CCOC(=O)c1cn(CC(O)Cn2c([N+](=O)[O-])cnc2C)c2cc(C(F)(F)F)ccc2c1=O (racemic) | 4 (≈ 8.54 µM) | 8 (≈ 17.1 µM) | 4 (≈ 8.54 µM) | 16 (≈ 34.2 µM) | 8 (≈ 17.1 µM) | 2 (≈ 4.27 µM) | 2 (≈ 4.27 µM) | 4 (≈ 8.54 µM) | 128 (≈ 273 µM) | 8 (≈ 17.1 µM) | 8 (≈ 17.1 µM) | 32 (≈ 68.3 µM) |  |
| O=C(O)c1cn(CC(O)Cn2cnc([N+](=O)[O-])c2)c2ccc(F)cc2c1=O (stereo not drawn) | 16 (≈ 42.5 µM) | 8 (≈ 21.3 µM) | 16 (≈ 42.5 µM) | 16 (≈ 42.5 µM) | 8 (≈ 21.3 µM) | 8 (≈ 21.3 µM) | 8 (≈ 21.3 µM) | 8 (≈ 21.3 µM) | 128 (≈ 340 µM) | 64 (≈ 170 µM) | 64 (≈ 170 µM) | 256 (≈ 680 µM) | 8 (≈ 21.3 µM) |
| CCOC(=O)c1cn(CC2CO2)c2ccc(OC)cc2c1=O (racemic) | 128 (≈ 422 µM) | 64 (≈ 211 µM) | 32 (≈ 106 µM) | 16 (≈ 52.8 µM) | 32 (≈ 106 µM) | 16 (≈ 52.8 µM) | 64 (≈ 211 µM) | 1 (≈ 3.3 µM) | 512 (≈ 1690 µM) | 4 (≈ 13.2 µM) | 64 (≈ 211 µM) | 32 (≈ 106 µM) |  |
| CCOC(=O)c1cn(CC2CO2)c2ccc(F)cc2c1=O (racemic) |  |  |  | 64 (≈ 220 µM) |  |  |  | 8 (≈ 27.5 µM) |  |  |  | 8 (≈ 27.5 µM) |  |
| CCOC(=O)c1cn(CC(O)Cn2c([N+](=O)[O-])cnc2C)c2c(F)cc(F)cc2c1=O (racemic) | 4 (≈ 9.17 µM) | 16 (≈ 36.7 µM) | 8 (≈ 18.3 µM) | 32 (≈ 73.3 µM) | 4 (≈ 9.17 µM) | 4 (≈ 9.17 µM) | 16 (≈ 36.7 µM) | 4 (≈ 9.17 µM) | 64 (≈ 147 µM) | 64 (≈ 147 µM) | 128 (≈ 293 µM) | 64 (≈ 147 µM) |  |
| CCOC(=O)c1cn(CC(O)Cn2cnc([N+](=O)[O-])c2)c2ccc(OC)cc2c1=O (racemic) | 512 (≈ 1230 µM) | 4 (≈ 9.61 µM) | 4 (≈ 9.61 µM) | 64 (≈ 154 µM) | 64 (≈ 154 µM) | 2 (≈ 4.8 µM) | 32 (≈ 76.9 µM) | 256 (≈ 615 µM) | 8 (≈ 19.2 µM) | 4 (≈ 9.61 µM) | 16 (≈ 38.4 µM) | 512 (≈ 1230 µM) |  |
| CCOC(=O)c1cn(CC(O)Cn2c([N+](=O)[O-])cnc2C)c2c(Cl)cc(Cl)cc2c1=O (racemic) | 16 (≈ 34.1 µM) | 32 (≈ 68.2 µM) | 16 (≈ 34.1 µM) | 8 (≈ 17 µM) | 16 (≈ 34.1 µM) | 16 (≈ 34.1 µM) | 8 (≈ 17 µM) | 8 (≈ 17 µM) | 256 (≈ 546 µM) | 128 (≈ 273 µM) | 64 (≈ 136 µM) | 64 (≈ 136 µM) |  |
| CCOC(=O)c1cn(CC(O)Cn2cnc([N+](=O)[O-])c2)c2c(F)cccc2c1=O (racemic) | 64 (≈ 158 µM) | 8 (≈ 19.8 µM) | 256 (≈ 633 µM) | 32 (≈ 79.1 µM) | 32 (≈ 79.1 µM) | 32 (≈ 79.1 µM) | 16 (≈ 39.6 µM) | 32 (≈ 79.1 µM) | 16 (≈ 39.6 µM) | 256 (≈ 633 µM) | 128 (≈ 317 µM) | 256 (≈ 633 µM) |  |
| CCOC(=O)c1cn(CC(O)Cn2c([N+](=O)[O-])cnc2C)c2ccc(C)cc2c1=O (racemic) | 16 (≈ 38.6 µM) | 8 (≈ 19.3 µM) | 8 (≈ 19.3 µM) | 8 (≈ 19.3 µM) | 8 (≈ 19.3 µM) | 4 (≈ 9.65 µM) | 4 (≈ 9.65 µM) | 8 (≈ 19.3 µM) | 256 (≈ 618 µM) | 4 (≈ 9.65 µM) | 2 (≈ 4.83 µM) | 256 (≈ 618 µM) |  |
| CCOC(=O)c1cn(CC2CO2)c2cc(Cl)c(F)cc2c1=O (racemic) | 64 (≈ 196 µM) | 8 (≈ 24.6 µM) | 128 (≈ 393 µM) | 128 (≈ 393 µM) | 32 (≈ 98.2 µM) | 64 (≈ 196 µM) | 128 (≈ 393 µM) | 8 (≈ 24.6 µM) | 512 (≈ 1570 µM) | 4 (≈ 12.3 µM) | 64 (≈ 196 µM) | 1 (≈ 3.07 µM) |  |
| CCOC(=O)c1cn(CC(O)Cn2c([N+](=O)[O-])cnc2C)c2c(F)cccc2c1=O (racemic) | 8 (≈ 19.1 µM) | 8 (≈ 19.1 µM) | 32 (≈ 76.5 µM) | 16 (≈ 38.2 µM) | 16 (≈ 38.2 µM) | 16 (≈ 38.2 µM) | 8 (≈ 19.1 µM) | 4 (≈ 9.56 µM) | 512 (≈ 1220 µM) | 256 (≈ 612 µM) | 128 (≈ 306 µM) | 128 (≈ 306 µM) |  |
| CCOC(=O)c1cn(CC2CO2)c2c(F)cc(F)cc2c1=O (racemic) |  |  |  | 32 (≈ 103 µM) |  |  |  | 2 (≈ 6.47 µM) | 512 (≈ 1660 µM) |  |  | 16 (≈ 51.7 µM) |  |
